Broadly, the Ki is a dissociation constant, usually derived from enzyme kinetics or from competition with a known ligand. The low end stands for tighter binding, the high end for weaker binding.

Among the data in ChEMBL document CHEMBL1139609, “In pursuit of alpha4beta2 nicotinic receptor partial agonists for smoking cessation: carbon analogs of (-)-cytisine” (Bioorg Med Chem Lett, 2005) are Ki values, retold here.

The target of assay [1] is Neuronal acetylcholine receptor subunit alpha-7 (Homo sapiens, UniProt P36544). Put plainly: Inhibition of [3H]alpha-bungarotoxin binding to nicotinic acetylcholine receptor alpha7 of IMR32 cells. It is filed as cell-based, IMR-32.
Sequence of Neuronal acetylcholine receptor subunit alpha-7 (P36544 whole entry): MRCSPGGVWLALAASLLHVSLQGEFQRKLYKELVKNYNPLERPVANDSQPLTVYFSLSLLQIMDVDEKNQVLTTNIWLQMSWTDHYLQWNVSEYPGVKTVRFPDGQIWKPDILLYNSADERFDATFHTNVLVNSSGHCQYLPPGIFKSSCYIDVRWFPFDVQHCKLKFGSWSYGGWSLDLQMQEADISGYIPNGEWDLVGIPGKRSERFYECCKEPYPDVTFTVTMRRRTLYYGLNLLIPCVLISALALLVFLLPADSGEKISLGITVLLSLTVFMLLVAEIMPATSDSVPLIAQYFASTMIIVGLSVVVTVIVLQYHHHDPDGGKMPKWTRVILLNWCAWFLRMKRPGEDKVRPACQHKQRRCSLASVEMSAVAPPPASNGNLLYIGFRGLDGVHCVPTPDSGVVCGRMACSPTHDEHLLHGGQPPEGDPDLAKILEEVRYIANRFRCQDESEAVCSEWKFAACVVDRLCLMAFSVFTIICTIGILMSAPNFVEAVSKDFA
The target of assay [2] is Neuronal acetylcholine receptor; alpha3/beta4 (Homo sapiens, UniProt P30926+P32297). Kind of assay: Inhibition of [3H]epibatidine binding to nicotinic acetylcholine receptor alpha3-beta4 of IMR32 cells. It is filed as cell-based, IMR-32. In outline:
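Displacement of [3H]epibatidine binding in IMR32 cells, taken as the α3β4 nAChR site.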

Assay [3] concerns the target Neuronal acetylcholine receptor; alpha4/beta2 (Homo sapiens, UniProt P17787+P43681). Put plainly: Binding affinity against nicotinic acetylcholine receptor alpha4-beta2 in human HEK293 cells using [3H]- nicotine as radioligand. It is filed as cell-based.
Assay [4] addresses Neuronal acetylcholine receptor; alpha4/beta2 (Rattus norvegicus, UniProt P09483+P12390). Kind of assay: Inhibition of [3H]-nicotine binding to nicotinic acetylcholine receptor alpha4-beta2 in rat cortex.
Assay [5] can be described thus: Inhibition of [3H]alpha-bungarotoxin binding to nicotinic acetylcholine receptor alpha-1-beta-1-delta-gamma of electroplax. On the set-up: species or system pisces.

Sequence of Neuronal acetylcholine receptor; alpha4/beta2 (Rattus norvegicus, UniProt P09483+P12390) (P09483 whole entry): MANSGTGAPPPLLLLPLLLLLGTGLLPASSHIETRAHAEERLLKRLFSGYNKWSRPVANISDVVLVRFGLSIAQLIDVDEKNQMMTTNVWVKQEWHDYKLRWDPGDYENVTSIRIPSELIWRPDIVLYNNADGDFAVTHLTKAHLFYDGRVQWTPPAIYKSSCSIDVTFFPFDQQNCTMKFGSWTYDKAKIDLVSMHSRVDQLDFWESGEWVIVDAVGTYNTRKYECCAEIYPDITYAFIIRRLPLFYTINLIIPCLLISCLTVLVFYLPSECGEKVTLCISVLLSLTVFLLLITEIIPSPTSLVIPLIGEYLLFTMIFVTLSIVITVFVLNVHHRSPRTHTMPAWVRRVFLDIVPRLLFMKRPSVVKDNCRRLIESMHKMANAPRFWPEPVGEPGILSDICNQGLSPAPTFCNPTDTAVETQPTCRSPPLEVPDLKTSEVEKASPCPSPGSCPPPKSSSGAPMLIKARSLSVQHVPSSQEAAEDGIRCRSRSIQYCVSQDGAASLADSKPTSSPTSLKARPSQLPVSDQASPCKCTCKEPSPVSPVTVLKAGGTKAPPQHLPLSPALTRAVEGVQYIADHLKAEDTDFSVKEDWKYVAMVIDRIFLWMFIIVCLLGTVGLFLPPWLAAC
Sequence of Neuronal acetylcholine receptor; alpha4/beta2 (Rattus norvegicus, UniProt P09483+P12390) (P12390 whole entry): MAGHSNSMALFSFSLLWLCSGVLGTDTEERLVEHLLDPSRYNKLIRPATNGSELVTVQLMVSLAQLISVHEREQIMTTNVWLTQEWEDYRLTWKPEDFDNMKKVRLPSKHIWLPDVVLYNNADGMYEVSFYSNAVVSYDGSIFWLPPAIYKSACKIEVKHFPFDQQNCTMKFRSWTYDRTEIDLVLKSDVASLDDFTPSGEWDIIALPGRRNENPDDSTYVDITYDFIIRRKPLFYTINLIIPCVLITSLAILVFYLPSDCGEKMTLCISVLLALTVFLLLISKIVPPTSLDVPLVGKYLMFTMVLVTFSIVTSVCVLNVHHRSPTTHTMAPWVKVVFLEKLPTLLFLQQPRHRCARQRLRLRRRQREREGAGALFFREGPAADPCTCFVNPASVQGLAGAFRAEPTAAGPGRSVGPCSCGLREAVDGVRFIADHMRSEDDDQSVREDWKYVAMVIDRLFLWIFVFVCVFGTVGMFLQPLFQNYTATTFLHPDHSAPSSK
Sequence of Neuronal acetylcholine receptor; alpha4/beta2 (Homo sapiens, UniProt P17787+P43681) (P17787 whole entry): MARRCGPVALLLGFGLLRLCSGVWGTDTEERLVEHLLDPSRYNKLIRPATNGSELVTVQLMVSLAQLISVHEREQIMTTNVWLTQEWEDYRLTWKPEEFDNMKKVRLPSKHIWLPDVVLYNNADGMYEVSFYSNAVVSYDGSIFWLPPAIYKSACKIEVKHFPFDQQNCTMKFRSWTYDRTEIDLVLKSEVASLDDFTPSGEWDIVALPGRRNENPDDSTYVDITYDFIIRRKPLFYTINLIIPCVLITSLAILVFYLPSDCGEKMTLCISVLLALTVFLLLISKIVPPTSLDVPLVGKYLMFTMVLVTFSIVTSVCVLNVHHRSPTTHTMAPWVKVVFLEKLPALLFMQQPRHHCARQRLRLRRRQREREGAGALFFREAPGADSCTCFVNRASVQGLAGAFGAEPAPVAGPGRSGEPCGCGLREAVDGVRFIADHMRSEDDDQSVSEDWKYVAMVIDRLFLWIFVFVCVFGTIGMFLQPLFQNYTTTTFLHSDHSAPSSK
Sequence of Neuronal acetylcholine receptor; alpha4/beta2 (Homo sapiens, UniProt P17787+P43681) (P43681 whole entry): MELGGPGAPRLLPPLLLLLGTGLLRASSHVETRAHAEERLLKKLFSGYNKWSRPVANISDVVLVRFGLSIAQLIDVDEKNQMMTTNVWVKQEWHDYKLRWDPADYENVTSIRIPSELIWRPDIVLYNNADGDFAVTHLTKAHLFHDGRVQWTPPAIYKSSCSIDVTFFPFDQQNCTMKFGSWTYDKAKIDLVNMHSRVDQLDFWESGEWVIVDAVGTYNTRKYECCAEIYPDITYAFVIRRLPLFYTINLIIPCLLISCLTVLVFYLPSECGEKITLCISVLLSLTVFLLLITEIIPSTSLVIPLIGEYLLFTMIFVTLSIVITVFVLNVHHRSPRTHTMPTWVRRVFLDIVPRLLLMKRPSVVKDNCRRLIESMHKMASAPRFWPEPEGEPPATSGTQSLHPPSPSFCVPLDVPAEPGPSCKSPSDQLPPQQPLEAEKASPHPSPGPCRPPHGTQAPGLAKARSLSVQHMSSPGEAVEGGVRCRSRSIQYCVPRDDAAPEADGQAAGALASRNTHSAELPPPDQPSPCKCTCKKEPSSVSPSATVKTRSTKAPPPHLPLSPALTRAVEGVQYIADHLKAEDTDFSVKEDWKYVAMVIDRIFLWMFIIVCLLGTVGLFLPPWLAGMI
Sequence of Neuronal acetylcholine receptor; alpha3/beta4 (P30926 whole entry): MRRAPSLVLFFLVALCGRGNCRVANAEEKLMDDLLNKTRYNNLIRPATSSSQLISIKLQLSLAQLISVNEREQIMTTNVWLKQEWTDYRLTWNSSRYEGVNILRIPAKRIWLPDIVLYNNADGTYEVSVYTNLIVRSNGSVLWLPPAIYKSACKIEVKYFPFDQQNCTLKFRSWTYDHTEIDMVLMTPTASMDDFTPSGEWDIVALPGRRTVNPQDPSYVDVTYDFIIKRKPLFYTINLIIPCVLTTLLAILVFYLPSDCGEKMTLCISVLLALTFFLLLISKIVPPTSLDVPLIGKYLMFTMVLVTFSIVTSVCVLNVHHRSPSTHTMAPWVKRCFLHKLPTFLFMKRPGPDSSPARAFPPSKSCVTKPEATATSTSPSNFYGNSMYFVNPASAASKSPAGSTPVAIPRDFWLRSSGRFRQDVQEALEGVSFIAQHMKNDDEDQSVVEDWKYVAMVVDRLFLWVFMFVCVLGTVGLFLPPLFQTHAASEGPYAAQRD
Sequence of Neuronal acetylcholine receptor; alpha3/beta4 (P32297 whole entry): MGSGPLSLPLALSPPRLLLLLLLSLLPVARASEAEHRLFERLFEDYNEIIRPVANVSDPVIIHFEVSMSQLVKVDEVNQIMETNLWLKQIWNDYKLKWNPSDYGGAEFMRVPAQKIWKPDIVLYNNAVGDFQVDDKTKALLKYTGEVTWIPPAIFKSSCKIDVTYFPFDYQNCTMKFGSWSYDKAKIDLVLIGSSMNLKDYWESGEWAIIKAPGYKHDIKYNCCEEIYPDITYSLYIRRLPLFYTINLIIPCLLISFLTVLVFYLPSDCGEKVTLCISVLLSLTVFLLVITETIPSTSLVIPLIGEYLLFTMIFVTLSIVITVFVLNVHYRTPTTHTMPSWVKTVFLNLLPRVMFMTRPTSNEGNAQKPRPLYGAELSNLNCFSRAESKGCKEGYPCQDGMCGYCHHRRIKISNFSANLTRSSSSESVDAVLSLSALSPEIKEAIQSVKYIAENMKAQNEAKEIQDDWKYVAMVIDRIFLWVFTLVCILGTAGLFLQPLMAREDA

Consider `COc1ccc2c(c1)CC1CNCC2C1` (stereo unspecified), for which the Ki was 2400 nM in assay [1], 810 nM in assay [2], 1.4 nM in assay [3] and 3.2 nM in assay [4]. `COc1ccc(-c2ccc3c(c2)CC2CNCC3C2)cc1` (stereo unspecified) displayed a Ki in assay [3] of 370 nM. Regarding `FC(F)Oc1ccc2c(c1)CC1CNCC2C1` (stereo unspecified), the results for the Ki in assay [1] and in assay [3] were 1700 nM and 7 nM, respectively. Regarding `FC(F)(F)c1ccc(-c2ccc3c(c2)CC2CNCC3C2)cc1` (stereo unspecified), the affinity in assay [3] corresponds to a Ki of 200 nM. In other words, the sub-micromolar range.

`c1ccc(-c2ccc3c(c2)CC2CNCC3C2)cc1` (stereo unspecified) yielded a Ki in assay [3] of more than 500 nM. The same measure, in the same setting: to `COc1ccc2c(c1O)CC1CNCC2C1` (stereo unspecified) belongs 13 nM; to `Oc1cccc2c1CC1CNCC2C1` (stereo unspecified), 2.9 nM; to `c1cncc(-c2ccc3c(c2)CC2CNCC3C2)c1` (stereo unspecified), more than 500 nM. As for `COc1ccc2c(c1)C1CNCC(C2)C1` (stereo unspecified), the Ki in assay [4] was 90 nM.

For `O=c1oc2ccc3c(c2o1)CC1CNCC3C1` (stereo unspecified), the Ki in assay [3] is more than 500 nM.

On to `O=[N+]([O-])c1ccc2c(c1)C1CNCC(C2)C1` (stereo unspecified), for which the Ki is 980 nM in assay [2] and 6.5 nM in assay [3].

As to `O=[N+]([O-])c1ccc2c(c1)CC1CNCC2C1` (stereo unspecified), the Ki in assay [2] was found to be 340 nM; in assay [3], 4.9 nM. Turning to `COC(=O)c1ccc2c(c1)CC1CNCC2C1` (stereo unspecified), in assay [3], the Ki is 34 nM.

As for `Fc1ccc2c(c1)CC1CNCC2C1` (stereo unspecified), the Ki came out at 350 nM in assay [1], 710 nM in assay [2] and 2 nM in assay [3]. Regarding `Fc1cccc2c1CC1CNCC2C1` (stereo unspecified), the Ki in assay [1] turned out to be 830 nM; in assay [3], 6.5 nM. In assay [3], `CC(C)(O)c1ccc2c(c1)CC1CNCC2C1` (stereo unspecified) yielded a Ki of 264 nM. Same read-out and setting: to `COc1cccc2c1CC1CNCC2C1` (stereo unspecified) belongs more than 500 nM; to `Nc1cccc(-c2ccc3c(c2)CC2CNCC3C2)c1` (stereo unspecified), more than 500 nM; to `CC(C)c1ccc2c(c1)CC1CNCC2C1` (stereo unspecified), 72 nM.

In assay [3], `CCOc1ccc2c(c1)CC1CNCC2C1` (stereo unspecified) showed a Ki of 13 nM.

For the molecule `Oc1ccc2c(c1)C1CNCC(C2)C1` (stereo unspecified), in assay [4], the Ki is 75 nM. Consider `O=[N+]([O-])c1cccc2c1C1CNCC(C2)C1` (stereo unspecified), for which the Ki in assay [3] came to 14 nM. On to `Fc1ccc2c(c1F)CC1CNCC2C1` (stereo unspecified), for which the Ki in assay [1] worked out at 520 nM; in assay [2], 810 nM; in assay [5] it was 3000 nM; in assay [3], 0.44 nM. As for `NC(=O)COc1ccc2c(c1)CC1CNCC2C1` (stereo unspecified), the Ki in assay [3] is more than 500 nM. Regarding `c1ccc2c(c1)CC1CNCC2C1` (stereo unspecified), the inhibition constant Ki in assay [3] amounted to 34 nM; in assay [4], 65 nM. Turning to `c1cc2c(c3c1CC1CNCC3C1)OCO2` (stereo unspecified), the Ki in assay [1] was 5100 nM; in assay [2], 1900 nM; in assay [5] it was 4500 nM; in assay [3] it was 5.7 nM.

As to `Oc1ccc2c(c1)CC1CNCC2C1` (stereo unspecified), affinity in assay [3] was put at a Ki of 90 nM. Regarding `O=c1cccc2n1C[C@@H]1CNC[C@H]2C1` [CYTISINICLINE], the Ki in assay [1] came to 4200 nM; in assay [5] it was 250 nM; in assay [3], 0.23 nM.
